Measured values pooled from the literature.
Lines come from different studies, so protocols differ.
Target: Receptor-interacting serine/threonine-protein kinase 2 (RIPK2, Homo sapiens, UniProt O43353)

| SMILES | effect on | action | method | tested at | measurement | value |
| --- | --- | --- | --- | --- | --- | --- |
| O=c1[nH]c2ccccc2n1C1CCN(Cc2ccc(-c3[nH]c4cc5ncnc5cc4nc3-c3ccccc3)cc2)CC1 | cell-free assay |  |  | 0.5 µM | remaining signal | 89.2% |
| Cn1cc(-c2cc(F)cc(N3CCn4c(cc5c4CCCC5)C3=O)c2CO)cc(Nc2ccc(N3CCN(C4COC4)CC3)cn2)c1=O | enzyme activity | inhibitor |  | 0.1 µM | inhibition | -5% |
| COc1ncccc1-c1cnn2ccc(N3CCN(C(=O)OC(C)C)CC3)nc12 | binding |  | competition with immobilised ligand | 1 µM | remaining binding | 51% |
| Cn1cc(-c2cccc(N3CCc4c(sc5c4CC(C)(C)C5)C3=O)c2CO)cc(Nc2ccncn2)c1=O | enzyme activity | inhibitor |  | 1 µM | inhibition | 1% |
| N#CC1(c2ccccn2)CCN(Cc2cc(C(=O)O)c(=O)n3ccccc23)CC1 | cell-free assay |  | competition with immobilised ligand | 1 µM | remaining binding | 92% |
| CC(C)(C)c1cc(C=C(C#N)C#N)cc(Br)c1O | enzyme activity | inhibitor |  | 0.5 µM | remaining activity | 32.8% |
| Cn1cncc1[C@@](O)(COc1ccc(C#N)cc1-c1ccc(OC(F)(F)F)cc1)c1ccc(C#N)cc1 | cell-free assay |  | competition with immobilised ligand | 1 µM | remaining binding | 100% |
| Nc1ncc(-c2nc(N3CCOCC3)nc(N3CCOCC3)n2)c(C(F)F)n1 | binding |  | competition with immobilised ligand | 10 µM | remaining binding | 100% |
| Cc1nn(C)cc1-c1nc2c(N3CCN(Cc4ccc(Cl)cc4)CC3)c(Cl)cnc2[nH]1 | binding |  | competition with immobilised ligand | 1 µM | remaining binding | 100% |
